In ChEMBL document CHEMBL1134275, “New pyridoquinoline derivatives as potential inhibitors of the fluoroquinolone efflux pump in resistant Enterobacter aerogenes strains” (2001):

Assays:
Type in all cases: functional
[1] = system: Klebsiella aerogenes; assay: Inhibitory activity against ATCC 13048 strain(Enterobacter aerogenes) in the presence of ciprofloxacin fluoroquinolone at 16 ug/mL
Summary of the method: (§1)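 Checkerboard microtitration MIC with fluoroquinolone plus test compound against E. aerogenes ATCC 13048 or its p9 derivative carrying plasmid-borne E. coli marA. Bacteria were grown in Luria-Bertani or Mueller-Hinton broth at 37 °C, with 15 µg/mL tetracycline for p9. Wells were inoculated at 10^5 cells/mL and growth was scored visually after 18 h at 37 °C. Values are means of two independent experiments.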

[2] = system: Klebsiella aerogenes; assay: Inhibitory activity against p9- (derivative of ATCC )13048 strain(Enterobacter aerogenes) in the presence of Norfloxacin and fluoroquinolone at 16 ug/mL; summary of the method: as §1
[3] = system: Klebsiella aerogenes; assay: Inhibitory activity against ATCC 13048 strain(Enterobacter aerogenes) in the presence of Norfloxacin and fluoroquinolone at a concentration of 16 ug/mL; summary of the method: as §1
[4] = system: Klebsiella aerogenes; assay: Inhibitory activity against p9- (derivative of ATCC )13048 strain(Enterobacter aerogenes) in the presence of ciprofloxacin and fluoroquinolone at 16 ug/mL; summary of the method: as §1
[5] = system: Klebsiella aerogenes; assay: Inhibitory activity against ATCC 13048 strain(Enterobacter aerogenes) in the presence of Norfloxacin and fluoroquinolone at 16 ug/mL; summary of the method: as §1
[6] = system: Klebsiella aerogenes; assay: Inhibitory activity against ATCC 13048 strain(Enterobacter aerogenes) in the presence of Norfloxacin and fluoroquinolone at 32 ug/mL; summary of the method: as §1
[7] = system: Klebsiella aerogenes; assay: Inhibitory activity against ATCC 13048 strain(Enterobacter aerogenes) in the presence of ciprofloxacin fluoroquinolone at 32 ug/mL; summary of the method: as §1
[8] = system: Klebsiella aerogenes; assay: Inhibitory activity against Enterobacter aerogenes-3 istrainn the presence of ciprofloxacin and fluoroquinolone at 128 ug/mL
Summary of the method: (§2)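 Compound ranged 8–128 µg/mL, combined with norfloxacin at 16–128 µg/mL or ciprofloxacin at 4–64 µg/mL (final). Cells were grown in LB or MH broth at 37 °C and wells inoculated at 10^5 cells/mL. After 18 h at 37 °C growth was read visually. Values are means of two independent experiments.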

[9] = system: Klebsiella aerogenes; assay: Inhibitory activity against Enterobacter aerogenes-3 strain in the presence of Norfloxacin and fluoroquinolone at 128 ug/mL; summary of the method: as §2
[10] = system: Klebsiella aerogenes; assay: Inhibitory activity against Enterobacter aerogenes-3 strain in the presence of Norfloxacin and fluoroquinolone at 64 ug/mL; summary of the method: as §2
[11] = system: Klebsiella aerogenes; assay: Inhibitory activity against Enterobacter aerogenes-3 istrainn the presence of ciprofloxacin and fluoroquinolone at 64 ug/mL; summary of the method: as §2
[12] = system: Klebsiella aerogenes; assay: Inhibitory activity against p9- (derivative of ATCC )13048 strain(Enterobacter aerogenes) in the presence of Norfloxacin and luoroquinolone at 16 ug/mL; summary of the method: as §1

| SMILES | MIC [1] | MIC [2] | MIC [3] | MIC [4] | MIC [5] | MIC [6] | MIC [7] | MIC [8] | MIC [9] | MIC [10] | MIC [11] | MIC [12] |
| --- | --- | --- | --- | --- | --- | --- | --- | --- | --- | --- | --- | --- |
| O=C(O)c1cn(C2CC2)c2cc(N3CCNCC3)c(F)cc2c1=O [CIPROFLOXACIN] | 0.5 µg/mL | 32 µg/mL | – | – | 0.025 µg/mL | – | – | – | – | – | – | – |
| Cc1cc(SCCn2cccc2)c2cc3c(SCCn4cccc4)cc(C)nc3c(C)c2n1 | 0.025 µg/mL | 0.5 µg/mL | – | 0.1 µg/mL | 0.025 µg/mL | – | – | – | – | – | – | – |
| Cc1cc(OCCN(C(C)C)C(C)C)c2cc3c(OCCN(C(C)C)C(C)C)cc(C)nc3c(C)c2n1 | 0.05 µg/mL | – | – | 0.5 µg/mL | 0.05 µg/mL | – | – | – | – | – | – | 2 µg/mL |
| CCN(CC)CCSc1cc(C)nc2c(C)c3nc(C)cc(SCCN(CC)CC)c3cc12 | 0.025 µg/mL | 1 µg/mL | – | 0.5 µg/mL | 0.05 µg/mL | – | – | – | – | – | – | – |
| CCn1cc(C(=O)O)c(=O)c2cc(F)c(N3CCNCC3)cc21 [NORFLOXACIN] | – | 128 µg/mL | – | – | 0.05 µg/mL | – | – | – | – | – | – | – |

Further compounds by falling MIC [1], results first:

| MIC [1] | MIC [2] | MIC [3] | MIC [4] | MIC [5] | MIC [6] | MIC [7] | MIC [8] | MIC [9] | MIC [10] | MIC [11] | MIC [12] | SMILES |
| --- | --- | --- | --- | --- | --- | --- | --- | --- | --- | --- | --- | --- |
| 0.025 µg/mL | 1 µg/mL | 0.1 µg/mL | 0.25 µg/mL | – | – | – | – | – | – | – | – | Cc1cc(OCCN(C)C)c2cc3c(OCCN(C)C)cc(C)nc3c(C)c2n1 |
| 0.025 µg/mL | 2 µg/mL | – | 0.5 µg/mL | 0.05 µg/mL | – | – | – | – | – | – | – | Cc1cc(OCCN2CCOCC2)c2cc3c(OCCN4CCOCC4)cc(C)nc3c(C)c2n1 |
| 0.025 µg/mL | 0.25 µg/mL | – | 0.25 µg/mL | 0.05 µg/mL | 0.25 µg/mL | 0.1 µg/mL | 4 µg/mL | 16 µg/mL | 64 µg/mL | 8 µg/mL | – | Cc1cc(SCCN(C)C)c2cc3c(SCCN(C)C)cc(C)nc3c(C)c2n1 |
| 0.025 µg/mL | 1 µg/mL | – | 0.05 µg/mL | 0.05 µg/mL | – | – | 32 µg/mL | 128 µg/mL | – | – | – | Cc1cc(OCCCN(C)C)c2cc3c(OCCCN(C)C)cc(C)nc3c(C)c2n1 |
| 0.025 µg/mL | 2 µg/mL | – | 0.5 µg/mL | 0.05 µg/mL | – | – | – | – | – | – | – | Cc1cc(SCCN2CCCCC2)c2cc3c(SCCN4CCCCC4)cc(C)nc3c(C)c2n1 |
| 0.025 µg/mL | 1 µg/mL | – | 0.25 µg/mL | 0.1 µg/mL | – | – | 32 µg/mL | 128 µg/mL | – | – | – | Cc1cc(OCCN2CCCCC2)c2cc3c(OCCN4CCCCC4)cc(C)nc3c(C)c2n1 |
